Values joined by “and” are separate entries in the source; they are usually repeats but may differ in a detail not shown here. Equal values may be shown once. Square brackets hold non-standard residues; d marks the D form. Peptide text beside a SMILES is read from it. * marks the point of attachment. ξ: configuration not given here. βNA = c1ccc2cc(N*)ccc2c1; Cbz = O=C(OCc1ccccc1)*; ξP = O=C(O)C1CCCN1
Tests used:
Rattus norvegicus [1] = species: Rattus norvegicus; experiment: (§1) Lysozyme-conjugated prodrugs: in vitro stability at pH 5; assay type: functional
Procedure, shortened: (§2)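 Conjugate incubated 24 h in pH 5.0 buffer, pH 7.4 buffer, or plasma buffered at pH 7.4. Samples were deproteinized with ACN, MeOH or 2 N HCl, centrifuged, and analyzed by RP-HPLC against an internal standard. Release is % parent drug = parent/(parent + derivative) from IS-normalized peak-area ratios, mean of at least two separate incubations.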

Rattus norvegicus [2] = species: Rattus norvegicus; experiment: (§3) Lysozyme-conjugated prodrugs: in vitro stability at pH 7.4; assay type: functional; procedure, shortened: as §2
Rattus norvegicus [3] = species: Rattus norvegicus; experiment: as §1; assay type: ADME; procedure, shortened: as §2
Rattus norvegicus [4] = species: Rattus norvegicus; experiment: as §3; assay type: functional; procedure, shortened: as §2; remark: listed apart in the source
Rattus norvegicus [5] = species: Rattus norvegicus; experiment: as §1; assay type: functional; procedure, shortened: as §2; remark: listed apart in the source
Rattus norvegicus [6] = species: Rattus norvegicus; experiment: as §3; assay type: functional; procedure, shortened: as §2; remark: listed apart in the source
Rattus norvegicus [7] = species: Rattus norvegicus; experiment: as §3; assay type: functional; procedure, shortened: as §2; remark: listed apart in the source

Drug release (Rattus norvegicus [3])	Compound	Drug release (Rattus norvegicus [1]) [%]	Drug release (Rattus norvegicus [2])	Drug release (Rattus norvegicus [4]) [%]	Drug release (Rattus norvegicus [5]) [%]	Drug release (Rattus norvegicus [6]) [%]	Drug release (Rattus norvegicus [7]) [%]
0%	O=C(O)CC[C@H](NC(=O)c1ccccc1)C(=O)O	0	0%	0	–	–	–
0%	C[C@H](NC(=O)OCc1ccccc1)C(=O)N1CCC[C@H]1C(=O)N[C@@H](Cc1ccccc1)C(=O)O (Cbz-Ala-Pro-Phe-OH)	0	0%	96	–	–	–
0%	O=C(N[C@@H](Cc1c[nH]c2ccccc12)C(=O)O)c1ccccc1	0	0%	0	–	–	–
0%	COc1ccc2cc(C(C)C(=O)N[C@@H](CCC(=O)O)C(=O)O)ccc2c1 (stereo partly specified)	0	0%	0	–	–	–
0%	CC(C)C[C@H](N)C(=O)Nc1nc(N)c2nc(-c3ccccc3)c(N)nc2n1	<5	0%	<5	–	–	–
< 1%	COc1ccc2cc(C(C)C(=O)N[C@@H](Cc3ccc(O)cc3)C(=O)NCC(=O)NCC(=O)O)ccc2c1 (stereo in doubt; 1e)	<1	<1%	<1	<1	<1	<1
0%	NCC(=O)N[C@@H](Cc1ccccc1)C(=O)Nc1ccc2ccccc2c1 (H-Gly-Phe-βNA)	100	0%	100	100	100	–
0%	CC(C)C[C@H](NC(=O)c1ccccc1)C(=O)O	0	0%	0	–	–	–
0%	COc1ccc2cc(C(C)C(=O)NCC(=O)O)ccc2c1 (stereo unspecified)	0	0%	0	–	–	–
0%	COc1ccc2c(c1)c(CC(=O)N[C@@H](CC(C)C)C(=O)O)c(C)n2C(=O)c1ccc(Cl)cc1	0	0%	0	–	–	–
0.6%	COc1ccc2cc(C(C)C(=O)O[C@@H](C)C(=O)O)ccc2c1 (stereo in doubt; 1r)	100	1.4%	15	100	3	13
0%	COc1ccc2cc(C(C)C(=O)NCCCC[C@H](N)C(=O)O)ccc2c1 (stereo partly specified)	0	0%	0	0	0	0
< 1%	COc1ccc2cc(C(C)C(=O)NC(Cc3ccc(O)cc3)C(=O)O)ccc2c1 (stereo unspecified)	<1	<1%	<1	<1	<1	<1
0%	O=C(N[C@@H](Cc1ccccc1)C(=O)O)c1ccccc1	0	0%	0	–	–	–

The remaining lines, values behind:

Compound	Drug release (Rattus norvegicus [3])	Drug release (Rattus norvegicus [1]) [%]	Drug release (Rattus norvegicus [2])	Drug release (Rattus norvegicus [4]) [%]	Drug release (Rattus norvegicus [5]) [%]	Drug release (Rattus norvegicus [6]) [%]	Drug release (Rattus norvegicus [7]) [%]
COc1ccc2cc(C(C)C(=O)N[C@@H](CCCN=C(N)N)C(=O)O)ccc2c1 (stereo partly specified)	0%	0	0%	0	–	–	–
N=C(N)NCCC[C@H](NC(=O)c1ccccc1)C(=O)O	0%	0	0%	0	–	–	–
COc1ccc2cc(C(C)C(=O)N[C@@H](CC(C)C)C(=O)O)ccc2c1 (stereo partly specified)	0%	0	0%	0	–	–	–
C[C@@H](NC(=O)C(Cc1ccccc1)NC(=O)OCc1ccccc1)C(=O)O (stereo partly specified)	0%	100	0%	100	100	100	–
COc1ccc2cc(C(C)C(=O)N[C@@H](Cc3ccc(O)cc3)C(=O)NCC(=O)NCC(=O)O)ccc2c1 (stereo in doubt; 1p)	0%	0	0%	0	–	–	–
COc1ccc2cc(C(C)C(=O)N[C@H](C(=O)O)C(C)C)ccc2c1 (stereo partly specified)	0%	0	0%	0	–	–	–
CC(C)C[C@H](N)C(=O)Nc1ccc2ccccc2c1	0%	100	0%	100	100	100	–
COc1ccc2cc(C(C)C(=O)N[C@@H](Cc3ccc(O)cc3)C(=O)O)ccc2c1 (stereo partly specified)	0%	0	0%	0	–	–	–
COc1ccc2cc(C(C)C(=O)N[C@@H](CC(C)C)C(=O)NCC(=O)NCC(=O)O)ccc2c1 (stereo in doubt; 1c)	< 1%	<1	<1%	<1	<1	<1	<1
COc1ccc2c(c1)c(CC(=O)NCC(=O)O)c(C)n2C(=O)c1ccc(Cl)cc1	0%	0	0%	0	–	–	–
O=C(N[C@@H](Cc1ccc(O)cc1)C(=O)O)c1ccccc1	0%	0	0%	0	–	–	–
COc1ccc2c(c1)c(CC(=O)N[C@@H](Cc1c[nH]c3ccccc13)C(=O)O)c(C)n2C(=O)c1ccc(Cl)cc1	0%	0	0%	0	–	–	–
COc1ccc2c(c1)c(CC(=O)N[C@@H](Cc1ccccc1)C(=O)O)c(C)n2C(=O)c1ccc(Cl)cc1	0%	0	0%	0	–	–	–
COc1ccc2cc(C(C)C(=O)OCC(=O)O)ccc2c1 (stereo unspecified)	1%	81	2%	8	45	5	8
COc1ccc2cc(C(C)C(=O)N[C@@H](Cc3ccccc3)C(=O)O)ccc2c1 (stereo partly specified)	0%	0	0%	0	–	–	–
O=C(N[C@@H](Cc1ccccc1)C(=O)O)C1CCCN1C(=O)OCc1ccccc1 (stereo partly specified) (Cbz-[ξP]-Phe-OH)	0%	100	0%	100	100	100	–
O=C(O)CNC(=O)c1ccccc1 [HIPPURIC ACID]	0%	0	0%	0	–	–	–
COc1ccc2cc(C(C)C(=O)NC(CC(C)C)C(=O)O)ccc2c1 (stereo unspecified)	< 1%	<1	<1%	<1	<1	<1	<1
Cc1cc(NS(=O)(=O)c2ccc(NC(=O)CC3=CC(=O)OC3=O)cc2)no1	100% and 80%	84	15% and 7%	8	84	8	7
COc1ccc2cc(C(C)C(=O)N[C@@H](CC(C)C)C(=O)NCC(=O)NCC(=O)O)ccc2c1 (stereo in doubt; 1o)	0%	0	0%	0	–	–	–
COc1ccc2c(c1)c(CC(=O)N[C@@H](CCC(=O)O)C(=O)O)c(C)n2C(=O)c1ccc(Cl)cc1	0%	0	0%	0	–	–	–
COc1ccc2c(c1)c(CC(=O)N[C@@H](Cc1ccc(O)cc1)C(=O)O)c(C)n2C(=O)c1ccc(Cl)cc1	0%	0	0%	0	–	–	–
COc1ccc2cc(C(C)C(=O)O[C@@H](C)C(=O)O)ccc2c1 (stereo in doubt)	1.1%	2	6.9%	–	2	–	6.8
NCCCC[C@H](NC(=O)c1ccccc1)C(=O)O	0%	0	0%	0	–	–	–
COc1ccc2cc(C(C)C(=O)N[C@@H](Cc3c[nH]c4ccccc34)C(=O)O)ccc2c1 (stereo partly specified)	0%	0	0%	0	–	–	–
CC(C)C[C@H](N)C(=O)Nc1nc(N)nc2nc(N)c(-c3ccccc3)nc12	0%	0	0%	0	–	–	–
CC(C)C[C@H](N)C(=O)Nc1nc2nc(N)nc(N)c2nc1-c1ccccc1	0%	<5	0%	<5	–	–	–
COc1ccc2c(c1)c(CC(=O)NCCCC[C@H](NC(=O)OCc1ccccc1)C(=O)O)c(C)n2C(=O)c1ccc(Cl)cc1	0%	0	0%	0	–	–	–

From ChEMBL document CHEMBL1125422, “Low molecular weight proteins as carriers for renal drug targeting. Preparation of drug-protein conjugates and drug-spacer derivatives and their catabolism in renal cortex homogenates and lysosomal lysates” (J Med Chem, 1992)
